Consider 3 compounds from ChEMBL document CHEMBL3822384, “2-(3-Methoxyphenyl)quinazoline Derivatives: A New Class of Direct Constitutive Androstane Receptor (CAR) Agonists” (J Med Chem, 2016).

Broadly, the EC50 is the concentration at which the effect is half-maximal.

The source made the active and inactive calls. The calls are words filed in the database; no cut-off is given here.

Data set [1] concerns the target T1, Vitamin D3 receptor (Homo sapiens) (UniProt P11473).
T1 sequence (whole entry): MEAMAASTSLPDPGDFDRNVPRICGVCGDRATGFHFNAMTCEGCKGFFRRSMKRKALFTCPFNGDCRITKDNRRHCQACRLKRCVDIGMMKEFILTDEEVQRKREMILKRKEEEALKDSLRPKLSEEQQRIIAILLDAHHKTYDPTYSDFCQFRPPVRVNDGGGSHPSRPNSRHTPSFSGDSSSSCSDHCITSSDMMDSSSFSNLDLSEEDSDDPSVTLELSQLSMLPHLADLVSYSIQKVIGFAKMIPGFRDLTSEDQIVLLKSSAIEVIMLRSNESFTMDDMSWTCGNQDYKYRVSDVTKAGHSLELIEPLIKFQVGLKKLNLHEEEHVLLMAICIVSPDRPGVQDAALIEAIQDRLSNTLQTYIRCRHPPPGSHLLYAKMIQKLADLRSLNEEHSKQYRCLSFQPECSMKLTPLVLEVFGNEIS
Kind of data set: Agonist activity at VDR in human primary hepatocytes assessed as upregulation of CYP3A5 mRNA expression at 10 uM after 24 hrs by qRT-PCR method. The format is cell-based. To be noted: Hepatocyte.

In data set [2] the target is T2, Nuclear receptor subfamily 1 group I member 2 (Homo sapiens, UniProt O75469).
T2 sequence (O75469 whole entry): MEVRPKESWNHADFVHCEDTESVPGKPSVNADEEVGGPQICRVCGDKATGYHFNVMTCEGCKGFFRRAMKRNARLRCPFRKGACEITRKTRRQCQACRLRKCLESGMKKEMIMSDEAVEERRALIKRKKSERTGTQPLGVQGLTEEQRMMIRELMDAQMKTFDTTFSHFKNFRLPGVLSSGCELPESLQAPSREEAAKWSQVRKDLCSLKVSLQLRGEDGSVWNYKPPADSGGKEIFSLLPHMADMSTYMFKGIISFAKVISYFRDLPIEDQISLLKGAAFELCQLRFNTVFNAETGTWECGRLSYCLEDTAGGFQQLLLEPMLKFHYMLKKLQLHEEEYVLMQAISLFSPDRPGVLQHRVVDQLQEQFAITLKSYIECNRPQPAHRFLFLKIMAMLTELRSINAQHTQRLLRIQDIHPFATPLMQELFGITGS
In words: Agonist activity at PXR in human primary hepatocytes assessed as upregulation of UGT1A1 mRNA expression at 10 uM after 24 hrs by qRT-PCR method. The format is cell-based, Hepatocyte. On the technique in general: In qPCR the cycle at which signal appears reflects the starting amount.

Data set [3] has as its target T3, Glucocorticoid receptor (Homo sapiens) (UniProt P04150).
T3 sequence (whole entry): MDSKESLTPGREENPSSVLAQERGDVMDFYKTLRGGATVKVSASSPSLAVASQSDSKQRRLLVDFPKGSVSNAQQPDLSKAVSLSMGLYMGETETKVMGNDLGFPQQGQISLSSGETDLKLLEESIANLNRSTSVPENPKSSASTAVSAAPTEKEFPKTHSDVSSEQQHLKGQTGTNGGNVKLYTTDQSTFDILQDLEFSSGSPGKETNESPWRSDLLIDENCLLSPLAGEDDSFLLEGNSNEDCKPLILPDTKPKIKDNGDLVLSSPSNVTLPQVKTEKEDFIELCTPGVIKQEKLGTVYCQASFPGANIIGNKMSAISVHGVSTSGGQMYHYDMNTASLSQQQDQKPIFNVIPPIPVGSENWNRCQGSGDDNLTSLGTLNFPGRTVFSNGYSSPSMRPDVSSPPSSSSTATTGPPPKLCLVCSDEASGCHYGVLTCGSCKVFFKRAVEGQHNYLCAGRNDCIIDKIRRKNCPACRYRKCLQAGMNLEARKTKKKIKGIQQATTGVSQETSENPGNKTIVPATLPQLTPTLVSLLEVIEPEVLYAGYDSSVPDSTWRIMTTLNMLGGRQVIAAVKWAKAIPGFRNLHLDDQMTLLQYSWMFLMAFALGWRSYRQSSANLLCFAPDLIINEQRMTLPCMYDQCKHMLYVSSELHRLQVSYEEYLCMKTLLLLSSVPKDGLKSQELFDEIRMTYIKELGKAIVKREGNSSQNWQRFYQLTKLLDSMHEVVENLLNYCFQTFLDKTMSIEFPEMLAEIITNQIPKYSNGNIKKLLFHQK
Kind of data set: Agonist activity at glucocorticoid receptor (unknown origin).

The target in data set [4] is T4, Nuclear receptor subfamily 1 group I member 3 (Homo sapiens, UniProt Q14994).
T4 sequence (Q14994 whole entry): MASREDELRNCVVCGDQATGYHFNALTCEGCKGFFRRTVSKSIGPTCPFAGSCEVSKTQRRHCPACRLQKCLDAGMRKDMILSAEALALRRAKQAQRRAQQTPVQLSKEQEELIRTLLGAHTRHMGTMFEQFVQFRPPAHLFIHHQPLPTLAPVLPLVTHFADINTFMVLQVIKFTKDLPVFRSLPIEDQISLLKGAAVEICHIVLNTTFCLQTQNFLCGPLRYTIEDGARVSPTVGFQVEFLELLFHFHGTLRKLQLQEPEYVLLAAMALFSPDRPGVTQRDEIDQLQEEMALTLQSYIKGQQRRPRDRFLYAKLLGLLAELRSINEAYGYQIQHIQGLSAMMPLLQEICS
Kind of data set: Agonist activity at CAR in human primary hepatocytes assessed as upregulation of MDR/ABCB1 mRNA expression at 10 uM after 24 hrs by qRT-PCR method. Format: cell-based, Hepatocyte.

The target in data set [5] is Nuclear receptor subfamily 1 group I member 3 (Homo sapiens, UniProt Q14994). In words: (§1) Agonist activity at human CAR3 expressed in African green monkey COS-1 cells cotransfected with RXRalpha after 24 hrs by CYP2B6-luciferase reporter gene assay. Format: cell-based. To be noted: for EC50: cos-1; for Activity: human, cos-1, 24 h. In outline:
(§2)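 COS-1 cells co-transfected with CYP2B6-luc, low-constitutive-activity CAR3 variant, RXRα (100 ng/well) and pRL-TK; after 24 h stabilization, compound or DMSO (0.1%, v/v) for 24 h. Firefly luciferase normalized to Renilla; fold change relative to vehicle (set to 1), means of three independent experiments.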

A further data set has as its target CAR3 (NR1I3) (Homo sapiens, UniProt Q14994, WILDTYPEORMUTANTINASSAY1587668). The description is as §1. Format: cell-based. To be noted: human, COS-1 cells expressing human CAR3 and RXRalpha; read-out: Imax. The method in brief:
as §2

Data set [6] concerns the target T4, Nuclear receptor subfamily 1 group I member 3. In words: Agonist activity at CAR expressed in human HepG2 cells at 1 to 20 uM after 48 hrs by p(ER6)3-luciferase reporter gene assay. Format: cell-based. To be noted: hepg2, 48 h. The method in brief: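 HepG2 cells transiently co-transfected with p(ER6)3-luc reporter, wild-type CAR expression vector and pRL-TK normalization plasmid; after 24 h stabilization, treated with compounds or vehicle (DMSO 0.1%, v/v) for 48 h. Firefly and Renilla luciferase read; fold change versus vehicle (set to 1), means ± SD of triplicates from a representative experiment.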
Background: In a reporter assay the amount or activity of a reporter protein is the signal.

The target in data set [7] is T1, Vitamin D3 receptor (Homo sapiens). In words: Agonist activity at VDR in human primary hepatocytes assessed as upregulation of CYP2C9 mRNA expression at 10 uM after 24 hrs by qRT-PCR method. Format: cell-based. To be noted: Hepatocyte.
Data set [8] deals with T4, Nuclear receptor subfamily 1 group I member 3. In words: Agonist activity at CAR expressed in human HepG2 cells after 24 hrs by CYP3A4-luciferase reporter gene assay. The format is cell-based. The conditions noted are these: hepg2, 24 h. In outline:
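HepG2 cells co-transfected with CYP3A4-luc, wild-type CAR vector and pRL-TK; 24 h stabilization, then compound or DMSO (0.1%, v/v) for 24 h, with parallel androstenol (5 µM) treatment to suppress basal activity. Dual firefly/Renilla luciferase read; fold induction over vehicle (set to 1), means of three independent experiments.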

Regarding `COc1cccc(-c2nc(SC)c3ccccc3n2)c1`, the outcome in data set [1] and in data set [7] was Active. Also, the Activity entry in data set [2] is “Active”; in data set [4], “Active”; in data set [5], “Dose-dependent effect”; in [6], “Active”; in data set [8] it was “Dose-dependent effect”. Also, in [3], the result was inactive. For the same compound, the EC50 in data set [5] was found to be 4.04 µM. For the same compound, the Emax at 24 h at CAR3 (NR1I3) stood at 158%.

Turning to `COc1cccc(-c2nc3ccccc3c(=S)[nH]2)c1`, the result in data set [1] and in [7] was Active. Also, the Activity result in data set [2] is “Active”; in [4], “Active”; in data set [5] it was “Dose-dependent effect”; in data set [6] it was “Active”; in data set [8] it was “Dose-dependent effect”. In addition, the result in data set [3] was inactive. This compound showed an EC50 in data set [5] of 6.12 µM. Also, the Emax at 24 h at CAR3 (NR1I3) was found to be 333%.

With `COc1cccc(-c2nc(OC)c3ccccc3n2)c1`, the result in data set [1] and in data set [7] was Active. Further, the Activity result was “Active” in data set [2]; “Active” in [4]; “Dose-dependent effect” in data set [5]; “Active” in data set [6]; “Dose-dependent effect” in data set [8]. Further, the result in data set [3] was inactive. In [5], this compound returned an EC50 of 4.91 µM. In addition, the Emax at 24 h at CAR3 (NR1I3) worked out at 462%.
